For experiment [1], the target named is T1, Serine/threonine-protein kinase Chk1 (Homo sapiens, UniProt O14757).
T1 sequence (O14757 whole entry): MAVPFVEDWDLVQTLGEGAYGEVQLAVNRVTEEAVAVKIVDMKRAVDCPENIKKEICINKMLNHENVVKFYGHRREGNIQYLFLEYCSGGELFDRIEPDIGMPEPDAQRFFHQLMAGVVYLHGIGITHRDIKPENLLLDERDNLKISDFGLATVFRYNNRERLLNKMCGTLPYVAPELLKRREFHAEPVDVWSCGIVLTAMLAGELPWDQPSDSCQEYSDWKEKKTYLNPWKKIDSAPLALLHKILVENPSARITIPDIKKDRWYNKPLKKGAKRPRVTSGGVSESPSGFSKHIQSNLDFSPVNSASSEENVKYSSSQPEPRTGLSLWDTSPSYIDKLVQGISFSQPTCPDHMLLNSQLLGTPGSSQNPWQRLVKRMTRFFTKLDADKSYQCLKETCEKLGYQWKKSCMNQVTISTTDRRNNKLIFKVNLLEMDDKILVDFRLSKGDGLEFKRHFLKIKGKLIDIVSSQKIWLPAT
Briefly: Inhibition of human Chk1. An outline of the steps:
(§1)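 Chk1 from a commercial source or purified as GST–Chk1 from baculovirus-infected Sf9 cells. Assay based on a published method. Percent inhibition determined at 10 µM; IC50 determined for selected compounds.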

A further experiment relates to HT-29. Briefly: Antiproliferative activity against human HT29 cells […] by microculture tetrazolium assay. The experiment is classed as functional, cell-based. The method in brief: (§2)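 Tumor cells (ATCC) grown in RPMI 1640 with 10% fetal calf serum, 2 mM L-glutamine, penicillin/streptomycin, 10 mM HEPES pH 7.4. Continuous exposure to graded concentrations for four doubling times, then MTT added and incubated 4 h at 37 °C. Formazan dissolved in DMSO, optical density read. IC50 = concentration reducing OD by 50% versus untreated controls.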

For a further experiment, the system named is L1210. Description: Antiproliferative activity against mouse L1210 cells […] by microculture tetrazolium assay. The experiment is classed as functional, cell-based. An outline of the steps: as §2
Experiment [2] has as its target T2, Serine/threonine-protein kinase Chk1 (Homo sapiens) (UniProt O14757).
T2 sequence (whole entry): T1 sequence (O14757 whole entry)
Description: Inhibition of human Chk1 at 10 uM. The method in brief:
as §1

For a further experiment, the system named is A549. Briefly: Antiproliferative activity against human A549 cells […] by microculture tetrazolium assay. It is filed as functional, cell-based. The method in brief:
as §2

In experiment [3] the target is T3, DNA topoisomerase 1 (Homo sapiens) (UniProt P11387).
T3 sequence (whole entry): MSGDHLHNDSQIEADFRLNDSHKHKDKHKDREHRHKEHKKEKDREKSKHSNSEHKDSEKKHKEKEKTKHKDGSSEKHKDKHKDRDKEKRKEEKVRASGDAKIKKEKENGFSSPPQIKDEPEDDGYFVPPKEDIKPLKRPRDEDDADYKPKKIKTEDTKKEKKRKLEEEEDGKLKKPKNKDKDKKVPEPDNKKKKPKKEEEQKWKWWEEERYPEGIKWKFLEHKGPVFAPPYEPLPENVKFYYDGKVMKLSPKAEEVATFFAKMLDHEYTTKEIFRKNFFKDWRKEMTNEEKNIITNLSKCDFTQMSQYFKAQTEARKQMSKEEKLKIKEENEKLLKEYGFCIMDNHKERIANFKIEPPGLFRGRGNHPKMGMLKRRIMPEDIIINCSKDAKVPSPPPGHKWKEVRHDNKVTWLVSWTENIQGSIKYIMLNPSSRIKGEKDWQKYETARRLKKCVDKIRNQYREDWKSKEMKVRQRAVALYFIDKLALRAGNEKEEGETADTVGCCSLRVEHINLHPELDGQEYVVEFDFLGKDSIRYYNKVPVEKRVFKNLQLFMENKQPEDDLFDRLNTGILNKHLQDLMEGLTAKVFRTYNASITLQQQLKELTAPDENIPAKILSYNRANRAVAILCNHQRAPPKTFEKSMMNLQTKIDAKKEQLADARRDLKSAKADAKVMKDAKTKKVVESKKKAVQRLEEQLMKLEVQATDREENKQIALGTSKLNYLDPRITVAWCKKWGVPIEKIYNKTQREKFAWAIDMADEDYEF
Briefly: Inhibition of topoisomerase 1.

The subject of the next experiment is DU-145. Briefly: Antiproliferative activity against human DU145 cells […] by microculture tetrazolium assay. The experiment is classed as functional, cell-based. An outline of the steps:
as §2

In experiment [4] the target is T3, DNA topoisomerase 1 (Homo sapiens). Description: Inhibition of topoisomerase 1 upto 50 uM. An outline of the steps:
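DNA relaxation and DNA cleavage assays with topoisomerase I, run following published procedures, with compounds up to 50 µM.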

The next experiment is filed under the species Homo sapiens. Briefly: Binding affinity to DNA assessed as melting temperature.
In experiment [5] the target is Proto-oncogene tyrosine-protein kinase Src (Homo sapiens) (UniProt P12931). Briefly: Inhibition of Src tyrosine kinase at 1 uM after 20 mins.
Sequence of Proto-oncogene tyrosine-protein kinase Src (Homo sapiens) (P12931 2-536 limits assumed): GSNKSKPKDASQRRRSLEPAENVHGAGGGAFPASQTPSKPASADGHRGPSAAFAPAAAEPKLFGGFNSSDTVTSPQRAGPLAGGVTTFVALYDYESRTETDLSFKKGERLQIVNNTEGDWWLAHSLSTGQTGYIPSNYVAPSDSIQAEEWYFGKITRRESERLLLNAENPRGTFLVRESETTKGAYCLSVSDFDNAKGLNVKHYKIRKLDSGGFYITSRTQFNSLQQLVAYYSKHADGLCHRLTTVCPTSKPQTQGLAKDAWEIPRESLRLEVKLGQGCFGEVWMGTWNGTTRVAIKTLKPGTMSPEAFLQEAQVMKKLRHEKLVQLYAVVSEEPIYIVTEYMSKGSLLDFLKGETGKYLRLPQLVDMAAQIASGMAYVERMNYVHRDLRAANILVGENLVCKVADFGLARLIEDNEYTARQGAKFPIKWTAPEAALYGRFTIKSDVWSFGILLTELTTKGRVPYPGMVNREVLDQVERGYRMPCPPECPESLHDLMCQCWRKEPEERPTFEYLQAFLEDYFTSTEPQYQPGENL

Active and inactive are the calls of the source. The calls are words filed in the database; no cut-off is given here. A value given as a limit tells only on which side of the number the result lay.

With `O=C1NC(=O)c2c1c1c3cc(OCc4ccccc4)ccc3[nH]c1c1cccn21`, the IC50 (in general, the concentration that inhibits the measured activity by half) in experiment [1] is 0.64 µM; with HT-29 it was 13.7 µM; in the experiment on L1210, 27 µM; with A549, 23.2 µM. For the same compound, the inhibition (usually the share of the control response that was lost under treatment) in experiment [2] came to 54.8%.

`CN1C(=O)c2c(n3cccc3c3[nH]c4ccccc4c23)C1=O`: the result (in experiment [3]; in [4]; in the experiment filed under Homo sapiens) was inactive. The IC50 is 1.2 µM in the experiment with DU-145, over 100 µM with HT-29, 33 µM in the experiment with L1210 and over 100 µM in the experiment on A549.

For `CN1C(=O)c2c(n3cncc3c3[nH]c4ncccc4c23)C1=O`, the IC50 turned out to be 13.5 µM in the experiment with DU-145, 9.7 µM in the experiment on HT-29, 8.8 µM in the experiment with L1210 and 7.4 µM with A549. Besides, in experiment [2], the inhibition is 11.6%.

Consider `CN1C(=O)c2c(c3c4ccccc4[nH]c3c3cc[nH]c23)C1=O`, for which the outcome (in experiment [3]; in experiment [4]; in the experiment listed under Homo sapiens) was inactive. In addition, the IC50 in the experiment on DU-145 turned out to be 1.9 µM; in the experiment with HT-29 it was 5.9 µM; in the experiment with L1210, 4.9 µM; in the experiment on A549, 47.1 µM. In [2], this compound had an inhibition of 43.1%.

`O=C1NC(=O)c2c1c1c3ccccc3[nH]c1n1cncc21` [ISOGRANULATIMIDE]: the IC50 in the experiment with DU-145 was determined as 13.1 µM; in experiment [1], 0.44 µM; with A549, 18.1 µM.

Take `CN1C(=O)c2c(n3cncc3c3c2c2cccnc2n3[C@@H]2O[C@H](CO)[C@@H](O)[C@H](O)[C@H]2O)C1=O`: the IC50 was 56.1 µM with DU-145, 52.5 µM with HT-29, over 100 µM in the experiment on L1210 and 78.5 µM in the experiment with A549. The compound further yielded an inhibition in [2] of 15.1%.

As for `CN1C(=O)c2c(n3cccc3c3[nH]c4ccc(OCc5ccccc5)cc4c23)C1=O`, the outcome (in experiment [3]; in experiment [4]; in the experiment listed under Homo sapiens) was inactive. Further, the IC50 was 22.7 µM in the experiment on DU-145, 35.9 µM in the experiment with HT-29, 42.7 µM in the experiment with L1210 and 20 µM in the experiment with A549. Besides, the inhibition in [2] is 10.3%.

For the compound `CN1C(=O)c2c(n3cccc3c3[nH]c4ccc(O)cc4c23)C1=O`, the IC50 in the experiment on HT-29 worked out at 26.5 µM; in the experiment with L1210, 5.4 µM; in the experiment with A549, 8.8 µM. In addition, in experiment [2], the inhibition was determined as 54.1%.

Turning to `O=C1NC(=O)c2c1c1c3cc(O)ccc3[nH]c1c1cccn21`, the IC50 was 15.1 µM in the experiment on DU-145; 0.016 µM in [1]; 27.8 µM in the experiment with HT-29; 4.5 µM in the experiment with L1210; 16.1 µM in the experiment on A549. Besides, the inhibition in [2] amounted to 95.8%; in experiment [5], 1.2%.

`O=C1NC(=O)c2c1c1c3ccccc3[nH]c1c1cccn21`: the result (in experiment [3]; in [4]; in the experiment filed under Homo sapiens) was inactive. The IC50 in the experiment on DU-145 came to 1.4 µM; in experiment [1], 0.024 µM; in the experiment on HT-29, 3.3 µM; with L1210, 3.1 µM; in the experiment on A549, 2 µM. For the same compound, the inhibition in [2] is 85%; in [5] it was 32.5%.

For the compound `CN1C(=O)c2c(n3cccc3c3[nH]c4ccc(Br)cc4c23)C1=O`, the IC50 is over 100 µM in the experiment on DU-145, 88.3 µM in the experiment with HT-29, 48.7 µM in the experiment on L1210 and 67 µM with A549. In addition, in [2], the inhibition is 7.1%.

Consider `CN1C(=O)c2c(n3ccnc3c3c2c2cccnc2n3[C@@H]2O[C@H](CO)[C@@H](O)[C@H](O)[C@H]2O)C1=O`, for which the outcome (in experiment [3]; in [4]; in the experiment listed under Homo sapiens) was inactive. Also, the IC50 in the experiment on DU-145 is 64.8 µM; in the experiment with HT-29, 53 µM; in the experiment with L1210, over 100 µM; in the experiment on A549, 128 µM. In addition, in [2], the inhibition came out at 10.7%.

Regarding `CN1C(=O)c2c(n3cccc3c3[nH]c4ccc(Cl)cc4c23)C1=O`, the result (in experiment [3]; in experiment [4]; in the experiment filed under Homo sapiens) was inactive. Further, the IC50 in the experiment with HT-29 amounted to 63.2 µM; with L1210 it was 41.2 µM; in the experiment on A549, 68.3 µM. The compound also showed an inhibition in experiment [2] of 55.6%.

`O=C1NC(=O)c2c1c1c3cccnc3[nH]c1c1cccn21`: the half-inhibitory concentration (IC50) in the experiment with DU-145 came to 4.6 µM; in experiment [1], 3.6 µM; in the experiment with HT-29 it was 17.1 µM; with L1210, 29.2 µM; with A549, 19.7 µM. This compound displayed an inhibition in [2] of 76.6%.

As for `CN1C(=O)c2c(n3ccnc3c3[nH]c4ncccc4c23)C1=O`, the result in [3] and in experiment [4] was inactive. In addition, the IC50 worked out at 7.4 µM with DU-145, 30.6 µM in the experiment with HT-29, 43.5 µM in the experiment on L1210 and 35.6 µM with A549. This compound returned an inhibition in [2] of 36.1%.

For `O=C1NC(=O)c2c1c1[nH]cnc1c1[nH]c3ccccc3c21` [GRANULATIMIDE], the values for the half-maximal inhibitory concentration (IC50) (in the experiment with DU-145; in [1]; in the experiment with A549) were 2.8 µM, 0.08 µM and 11.4 µM, respectively. Besides, the inhibition in experiment [2] turned out to be 93.9%.

These data come from ChEMBL document CHEMBL1149629 (Bioorg Med Chem, 2007).
